Assay results reported in ChEMBL document CHEMBL3779892, “Increasing the binding affinity of VEGFR-2 inhibitors by extending their hydrophobic interaction with the active site: Design, synthesis and biological evaluation of 1-substituted-4-(4-methoxybenzyl)phthalazine derivatives” (Eur J Med Chem, 2016).

Assays:
Assay type in all cases: functional
[1] = Growth inhibition of human HCT116 cells at 10 uM after 48 hrs by sulforhodamine B assay; settings: HCT-116, 48 h, read-out: GI
How it was run: (§1)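 Run at NCI on the 60-line panel. Cells grown in RPMI 1640 with 5% FBS and 2 mM L-glutamine, plated at 5000–40,000 cells/well by doubling time, and held 24 h at 37 °C before dosing. Drug (DMSO stock) given at a single final 10 µM in triplicate wells for 48 h. Adherent cells fixed with cold TCA (10% final), suspension cells with 16% TCA. SRB stain read at 515 nm. Percent growth from Tz, C and Ti.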

[2] = Growth inhibition of human SF539 cells at 10 uM after 48 hrs by sulforhodamine B assay; settings: SF-539, 48 h, read-out: GI; how it was run: as §1
[3] = Growth inhibition of human RXF393 cells at 10 uM after 48 hrs by sulforhodamine B assay; settings: RXF 393, 48 h, read-out: GI; how it was run: as §1
[4] = system: U-251; experiment: Growth inhibition of human U251 cells at 10 uM after 48 hrs by sulforhodamine B assay; settings: U-251, 48 h, read-out: GI
How it was run: (§2)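 NCI-60 panel, adherent cells grown in RPMI 1640 with 5% FBS and 2 mM L-glutamine, plated at 5000–40,000 cells/well and preincubated 24 h at 37 °C, 5% CO2. 10 µM final compound from DMSO stock, triplicate wells, 48 h. Fixed with cold TCA (10% final, 60 min, 4 °C) and stained with 0.4% SRB. Absorbance read at 515 nm; growth calculated against time-zero and control wells.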

[5] = Growth inhibition of human RPMI8226 cells at 10 uM after 48 hrs by sulforhodamine B assay; settings: RPMI-8226, 48 h, read-out: GI; how it was run: as §1
[6] = Growth inhibition of human MOLT4 cells at 10 uM after 48 hrs by sulforhodamine B assay; settings: MOLT-4, 48 h, read-out: GI; how it was run: as §1
[7] = Growth inhibition of human LOXIMVI cells at 10 uM after 48 hrs by sulforhodamine B assay; settings: LOX IMVI, read-out: GI; how it was run: as §1
[8] = system: SN12C; experiment: Growth inhibition of human SN12C cells at 10 uM after 48 hrs by sulforhodamine B assay; settings: read-out: GI; how it was run: as §1
[9] = Growth inhibition of human IGROV1 cells at 10 uM after 48 hrs by sulforhodamine B assay; settings: IGROV-1, 48 h, read-out: GI; how it was run: as §1
[10] = Growth inhibition of human HCC2998 cells at 10 uM after 48 hrs by sulforhodamine B assay; settings: HCC 2998, 48 h, read-out: GI; how it was run: as §1
[11] = Growth inhibition of human UACC257 cells at 10 uM after 48 hrs by sulforhodamine B assay; settings: UACC-257, 48 h, read-out: GI; how it was run: as §2
[12] = system: NCI-H322M; experiment: Growth inhibition of human NCI-H322M cells at 10 uM after 48 hrs by sulforhodamine B assay; settings: read-out: GI; how it was run: as §1
[13] = Growth inhibition of human SKOV3 cells at 10 uM after 48 hrs by sulforhodamine B assay; settings: SK-OV-3, 48 h, read-out: GI; how it was run: as §1
[14] = system: MCF7; experiment: Growth inhibition of human MCF7 cells at 10 uM after 48 hrs by sulforhodamine B assay; settings: MCF7, 48 h, read-out: GI; how it was run: as §1
[15] = system: 786-0; experiment: Growth inhibition of human 786-0 cells at 10 uM after 48 hrs by sulforhodamine B assay; settings: 786-0, 48 h, read-out: GI; how it was run: as §1
[16] = Growth inhibition of human TK10 cells at 10 uM after 48 hrs by sulforhodamine B assay; settings: TK-10, 48 h, read-out: GI; how it was run: as §2
[17] = Growth inhibition of human COLO205 cells at 10 uM after 48 hrs by sulforhodamine B assay; settings: COLO 205, 48 h, read-out: GI; how it was run: as §1
[18] = Growth inhibition of human Caki1 cells at 10 uM after 48 hrs by sulforhodamine B assay; settings: CAKI-1, 48 h, read-out: GI; how it was run: as §1
[19] = system: Malme-3M; experiment: Growth inhibition of human MALME-3M cells at 10 uM after 48 hrs by sulforhodamine B assay; settings: read-out: GI; how it was run: as §1
[20] = system: T47D; experiment: Growth inhibition of human T47D cells at 10 uM after 48 hrs by sulforhodamine B assay; settings: read-out: GI; how it was run: as §2
[21] = Growth inhibition of human BT549 cells at 10 uM after 48 hrs by sulforhodamine B assay; settings: BT-549, 48 h, read-out: GI; how it was run: as §1
[22] = Growth inhibition of human OVCAR4 cells at 10 uM after 48 hrs by sulforhodamine B assay; settings: OVCAR-4, 48 h, read-out: GI; how it was run: as §1
[23] = Growth inhibition of human HOP62 cells at 10 uM after 48 hrs by sulforhodamine B assay; settings: HOP-62, 48 h, read-out: GI; how it was run: as §1
[24] = Growth inhibition of human HCT15 cells at 10 uM after 48 hrs by sulforhodamine B assay; settings: HCT-15, 48 h, read-out: GI; how it was run: as §1

| SMILES | inhibition of growth at 10 µM [1] [%] | inhibition of growth at 10 µM [2] [%] | inhibition of growth at 10 µM [3] [%] | inhibition of growth at 10 µM [4] [%] | inhibition of growth at 10 µM [5] [%] | inhibition of growth at 10 µM [6] [%] | inhibition of growth at 10 µM [7] [%] | inhibition of growth at 10 µM [8] [%] | inhibition of growth at 10 µM [9] [%] | inhibition of growth at 10 µM [10] [%] | inhibition of growth at 10 µM [11] [%] | inhibition of growth at 10 µM [12] [%] | inhibition of growth at 10 µM [13] [%] | inhibition of growth at 10 µM [14] [%] | inhibition of growth at 10 µM [15] [%] | inhibition of growth at 10 µM [16] [%] | inhibition of growth at 10 µM [17] [%] | inhibition of growth at 10 µM [18] [%] | inhibition of growth at 10 µM [19] [%] | inhibition of growth at 10 µM [20] [%] | other results |
| --- | --- | --- | --- | --- | --- | --- | --- | --- | --- | --- | --- | --- | --- | --- | --- | --- | --- | --- | --- | --- | --- |
| COc1ccc(Cc2nnc(Nc3ccc(NC(=O)Nc4cccc(OC)c4)cc3)c3ccccc23)cc1 | < 30 | 35 | 50 | 32 | 43 | < 30 | < 30 | < 30 | < 30 | < 30 | < 30 | < 30 | < 30 | < 30 | 42 | < 30 | < 30 | < 30 | < 30 | < 30 | inhibition of growth at 10 µM [21]: < 30%; inhibition of growth at 10 µM [22]: < 30%; inhibition of growth at 10 µM [23]: < 30%; inhibition of growth at 10 µM [24]: < 30% |
| COc1ccc(Cc2nnc(Nc3ccc(NC(=O)Nc4cccc(C(F)(F)F)c4)cc3)c3ccccc23)cc1 | 42 | < 30 | 50 | 30 | 42 | 37 | < 30 | < 30 | < 30 | < 30 | < 30 | < 30 | < 30 | < 30 | 41 | < 30 | < 30 | < 30 | < 30 | < 30 | inhibition of growth at 10 µM [21]: < 30%; inhibition of growth at 10 µM [22]: < 30%; inhibition of growth at 10 µM [23]: < 30%; inhibition of growth at 10 µM [24]: < 30% |
| COc1ccc(Cc2nnc(Nc3ccc(C#N)cc3)c3ccccc23)cc1 | < 30 | < 30 | < 30 | < 30 | < 30 | < 30 | < 30 | < 30 | < 30 | < 30 | < 30 | < 30 | < 30 | < 30 | < 30 | < 30 | < 30 | < 30 | < 30 | 50 | inhibition of growth at 10 µM [21]: < 30%; inhibition of growth at 10 µM [22]: < 30%; inhibition of growth at 10 µM [23]: < 30%; inhibition of growth at 10 µM [24]: < 30% |
| COc1ccc(Cc2nnc(Nc3cccc(Cl)c3)c3ccccc23)cc1 | 49 | 35 | < 30 | 34 | 89 | 37 | < 30 | 34 | < 30 | < 30 | < 30 | < 30 | < 30 | < 30 | < 30 | < 30 | < 30 | < 30 | < 30 | 41 | inhibition of growth at 10 µM [21]: < 30%; inhibition of growth at 10 µM [22]: < 30%; inhibition of growth at 10 µM [23]: < 30%; inhibition of growth at 10 µM [24]: 33% |
| COc1ccc(Cc2nnc(Nc3ccccc3)c3ccccc23)cc1 | < 30 | < 30 | < 30 | < 30 | 58 | < 30 | < 30 | < 30 | < 30 | < 30 | < 30 | < 30 | < 30 | < 30 | < 30 | < 30 | < 30 | < 30 | < 30 | < 30 | inhibition of growth at 10 µM [21]: < 30%; inhibition of growth at 10 µM [22]: < 30%; inhibition of growth at 10 µM [23]: < 30%; inhibition of growth at 10 µM [24]: < 30% |
| COc1ccc(Cc2nnc(Nc3ccc(NC(=O)Nc4ccccc4)cc3)c3ccccc23)cc1 | 35 | < 30 | 49 | 32 | 46 | 30 | < 30 | < 30 | < 30 | < 30 | < 30 | < 30 | < 30 | < 30 | 36 | < 30 | < 30 | < 30 | < 30 | 41 | inhibition of growth at 10 µM [21]: < 30%; inhibition of growth at 10 µM [22]: < 30%; inhibition of growth at 10 µM [23]: < 30%; inhibition of growth at 10 µM [24]: < 30% |
| COc1ccc(Cc2nnc(Nc3ccc(Cl)cc3)c3ccccc23)cc1 | 66 | 46 | 32 | 38 | 69 | 48 | 58 | 50 | 36 | < 30 | < 30 | 45 | < 30 | 36 | 43 | 52 | < 30 | 37 | < 30 | 44 | inhibition of growth at 10 µM [21]: < 30%; inhibition of growth at 10 µM [22]: 33%; inhibition of growth at 10 µM [23]: 40%; inhibition of growth at 10 µM [24]: 33% |
| COc1ccc(Cc2nnc(Nc3cccc(C(F)(F)F)c3)c3ccccc23)cc1 | 56 | 36 | 34 | 44 | 87 | 60 | < 30 | 46 | 37 | 31 | < 30 | < 30 | < 30 | 35 | 33 | < 30 | < 30 | 32 | < 30 | 56 | inhibition of growth at 10 µM [21]: < 30%; inhibition of growth at 10 µM [22]: 31%; inhibition of growth at 10 µM [23]: < 30%; inhibition of growth at 10 µM [24]: 41% |
